Data as given in ChEMBL document CHEMBL4513216, “Probing the Open Global Health Chemical Diversity Library for Multistage-Active Starting Points for Next-Generation Antimalarials” (ACS Infect Dis, 2020).

Test: Toxicity liver stage against HepG2, at 10uM
Format: cell-based
Parameters: test concentration 10 uM, cell line HepG2-A16-CD81EGFP
Conditions: human, HepG2-A16-CD81EGFP cells; read-out: INHIBITION
Summary of the method: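 Uninfected HepG2-A16-CD81EGFP cells, 3 × 10^3 per well, 1536-well, plated on prespotted compound at 10 μM final, parasite-free screening media added to match infected plates; puromycin 10 μM positive, DMSO 0.5% negative; run in parallel with 48 h PbLuc assay at 37 °C, 5% CO2; viability by CellTiter-Glo luminescence, normalized to controls.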

SMILES	cytotoxicity at 10 µM [%]
COc1ccc(OC)c(Sc2ncccc2C(=O)NCCSC)c1	20.7
CC(C)c1cc(C(=O)O)nc2[nH]c(=O)[nH]c(=O)c12	-3.25
COc1cc(OC)cc(-c2noc(CC(N)c3ccccc3)n2)c1 (stereo not given)	4.47
O=C(Cn1ncc2c(c1=O)CCCCC2)Nc1cccc2[nH]ccc12	0.417
COC(=O)c1ccc(C(=O)NCC2(O)CCOCC2)cc1	-5.08
COCc1cnc2n1CCN(S(=O)(=O)c1c(C)nn(C)c1C)C2C (stereo not given)	15.4
Cc1ncnc2c1CCN(C(=O)Cc1cccc(F)c1)CC2	-5.95
CN(C)C(=O)c1nc2c(s1)CCCN2Cc1ccccc1	7.58
CC(C)NC(=O)c1nc2c(s1)CCCN2Cc1ccccc1	18.3
CCOC(=O)C1CN(C(=O)C2CCOCC2)Cc2ncn(CC)c21 (stereo not given)	5.65
C[C@H]1C[C@@H]2CCN(CC3CCOCC3)C[C@H]2O1	10.3
CCOCC1CN(Cc2ccsc2)Cc2cnn(C)c21 (stereo not given)	7.72
COc1ncccc1CN1C[C@H](C(=O)N2CCCO2)[C@@H]2CCO[C@@H]2C1	11.2
O=C(O)c1ccc2[nH]cc(CN3CCCC3)c2c1	-2.66
O=C1COc2ccc(S(=O)(=O)NCC3CCCO3)c3c2N1CCC3 (stereo not given)	-4.2
CCS(=O)(=O)N1Cc2nccn2CC(COc2cccnc2)C1 (stereo not given)	-2.34
CN1CCCC(c2ccnc(C(=O)NCC3CC3)c2)C1 (stereo not given)	3.89
CC(=O)N1CCCN(c2cc(C3CN(C)CCO3)nc(C)n2)CC1 (stereo not given)	7.47
CNc1nc2ncc(Cl)cc2cc1C#N	5.05
Cc1cc(C)c2ncc(C#N)c(N3CCS(=O)(=O)CC3)c2c1	-8.17
Cc1cc(C)c(CNC(=O)C(C)Oc2cccc(C#N)c2)c(=O)[nH]1 (stereo not given)	7.42
Cc1nc(C)n(CC2CCCCN2CCCC#N)n1 (stereo not given)	6.73
Cc1cc(C)n(CC2CCCCN2CCCS(=O)(=O)N(C)C)n1 (stereo not given)	2.32
O=C(NCCCF)N1CCC(n2ccc(C(F)(F)F)n2)CC1	-5.29
O=C(Nc1nccs1)NC1CCOc2ccccc21 (stereo not given)	6.78
CS(=O)(=O)c1ccc(OCCNCc2c(F)cccc2F)cc1	-7.12
CC(=O)c1ccc(NC(=O)C(NC(=O)Nc2ccccc2)C(C)C)cc1 (stereo not given)	-0.719
COc1cc(F)c(NC(=O)N(C)CCNC(=O)N(C)C)cc1F	17.6

SMILES	cytotoxicity at 10 µM [%]
Cc1nc(CN(C)c2nc3c(cnn3C(C)(C)C)c(=O)[nH]2)cs1	-5.53
O=C(NC1(c2nccs2)CCCC1)c1cc(C2CC2)on1	6.65
Cc1n[nH]c(C)c1C1CCCN1C(=O)c1coc(Br)c1 (stereo not given)	4.23
CSCC(CCO)NC(=O)c1cccc(Cl)c1F (stereo not given)	19
Cc1noc2ncc(S(=O)(=O)N3CCCC(C)(C)CC3)cc12	8.88
Cc1cc(C(=O)N2CCCC(c3nncn3C)C2)no1 (stereo not given)	0.541
COc1ccc(Cl)cc1NC(=O)CNc1ccn(CC(N)=O)n1	13.6
[O-][S+](CCN1CCc2[nH]nc(C(F)(F)F)c2C1)c1ccccc1 (stereo not given)	-9.92
Cn1c(C(=O)NS(C)(=O)=O)ccc1-c1ccccc1	-6.85
c1ccc(CSc2nnc(C3CC3)s2)nc1	0.873
Cc1cccc(C)c1NCc1noc(C2CC2)n1	-5.06
Cc1nnc(CN(Cc2ccc(Cl)c(Cl)c2)C2CC2)o1	4.85
CS(=O)(=O)Cc1nc(CN2CCCc3sccc3C2)cs1	7.28
CN(Cc1ccc(Cl)c(F)c1)C(=O)c1ccncc1F	3.31
COCCn1nc(C(=O)N(C)Cc2cnn(C)c2)ccc1=O	-2.44
Cn1c(CN2CCN(CC3CC3)CC2)nnc1C1CCC1	-26.7
CCS(=O)(=O)N1CCCn2nnc(Cn3cccc3)c2C1	9.77
CC(c1cccc(-c2nccn2CCc2ccccn2)c1)N(C)C (stereo not given)	7.62
CCC[C@@H]1CN(Cc2ccc(N(C)C)nc2)C[C@H]1N(C)C	-15.1
Cc1nn(C)c(C)c1CN(C)C(=O)C1COc2ccccc2C1 (stereo not given)	-3.35
NC(=O)c1ccc(-n2ccnc2C2CC2)cc1N1CCCC1	-3.82
CC(C1CCN(Cc2ccc(N(C)C)nc2)CC1)N1CCOCC1 (stereo not given)	6.06
Cc1ccc(C)c(OCCNC(=O)C2CCOC2)c1 (stereo not given)	-2.73
COc1ccc2cc(CN(C)CCc3cn[nH]c3)c(=O)[nH]c2c1	0.363
CC(O)c1cccc(-n2c(CCC(=O)O)nc3ccccc32)c1 (stereo not given)	2.16
CCN(C)C[C@@H]1CN(S(=O)(=O)c2cccc(C#N)c2)C[C@@H]1CO	5.45
c1cnc(N2CCC(c3nccn3CC3CC3)CC2)nc1	-7.28
